Data reported in publication PMC3431965 (The Journal of organic chemistry, 2012).
Substitutions are numbered along the chain they refer to. Read-outs that look alike come from different tables or passages of the source.

Columns and labels:
[1] = biological target: T1, α-mannosidase (jack bean) (Canavalia ensiformis, UniProt C0HJB3); experiment: Glycosidase inhibition assay, α-mannosidase; format: biochemical; conditions: for α-Man % Ra (% remaining activity at 100 µM): 100 µM compound, substrate at Km; for remaining activity at 100 µM: read-out: α-Man % Ra (% remaining activity at 100 µM)
T1 sequence (C0HJB3 1-562 limits assumed): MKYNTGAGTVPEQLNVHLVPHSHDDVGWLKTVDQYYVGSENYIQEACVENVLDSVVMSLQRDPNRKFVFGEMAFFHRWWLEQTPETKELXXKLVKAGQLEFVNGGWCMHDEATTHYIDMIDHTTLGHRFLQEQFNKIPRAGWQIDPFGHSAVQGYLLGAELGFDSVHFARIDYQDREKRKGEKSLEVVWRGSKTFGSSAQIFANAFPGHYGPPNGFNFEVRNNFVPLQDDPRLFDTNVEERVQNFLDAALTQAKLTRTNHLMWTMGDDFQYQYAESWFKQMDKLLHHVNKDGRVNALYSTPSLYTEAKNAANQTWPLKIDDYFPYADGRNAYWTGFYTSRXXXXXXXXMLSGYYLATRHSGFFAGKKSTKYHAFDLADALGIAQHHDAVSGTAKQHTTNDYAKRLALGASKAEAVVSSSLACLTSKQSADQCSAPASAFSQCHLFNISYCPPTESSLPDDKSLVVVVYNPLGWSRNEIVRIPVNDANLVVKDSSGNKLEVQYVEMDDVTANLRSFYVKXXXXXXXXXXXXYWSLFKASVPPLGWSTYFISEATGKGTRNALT
T1 sequence (C0HJB3 563-981 partner limits assumed): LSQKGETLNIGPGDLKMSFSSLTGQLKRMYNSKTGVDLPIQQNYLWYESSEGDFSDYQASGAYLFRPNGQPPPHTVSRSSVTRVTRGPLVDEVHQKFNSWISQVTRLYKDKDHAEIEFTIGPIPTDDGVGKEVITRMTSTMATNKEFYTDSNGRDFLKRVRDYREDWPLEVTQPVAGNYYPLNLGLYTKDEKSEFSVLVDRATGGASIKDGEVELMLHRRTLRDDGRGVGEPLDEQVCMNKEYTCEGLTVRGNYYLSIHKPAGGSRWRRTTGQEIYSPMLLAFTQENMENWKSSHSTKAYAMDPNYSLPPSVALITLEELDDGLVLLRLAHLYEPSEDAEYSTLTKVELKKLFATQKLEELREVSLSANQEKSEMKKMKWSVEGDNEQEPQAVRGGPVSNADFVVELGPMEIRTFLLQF
How it was run: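 Enzyme starts the reaction with test compound at 100 µM. After 4–5 min at room temperature, 0.2 M sodium borate (pH 9.8) quenches it. Absorbance is read at 405 nm and reported as % remaining activity.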

[2] = test system: β-mannosidase (Roman snail); experiment: Glycosidase inhibition assay, β-mannosidase; format: biochemical; conditions: 100 µM compound; substrate at Km
How it was run: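 Test compound is at 100 µM. Enzyme addition starts the reaction, which runs 4–5 min at room temperature before quenching with 0.2 M sodium borate (pH 9.8). Absorbance is read at 405 nm and given as % remaining activity.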

[3] = biological target: T2, ceramide-specific glucosyltransferase (Mus musculus, UniProt O88693); experiment: Ceramide-specific glucosyltransferase assay, mouse testicular microsomes; format: biochemical, C57BL/6 mouse
T2 sequence (O88693 1-394): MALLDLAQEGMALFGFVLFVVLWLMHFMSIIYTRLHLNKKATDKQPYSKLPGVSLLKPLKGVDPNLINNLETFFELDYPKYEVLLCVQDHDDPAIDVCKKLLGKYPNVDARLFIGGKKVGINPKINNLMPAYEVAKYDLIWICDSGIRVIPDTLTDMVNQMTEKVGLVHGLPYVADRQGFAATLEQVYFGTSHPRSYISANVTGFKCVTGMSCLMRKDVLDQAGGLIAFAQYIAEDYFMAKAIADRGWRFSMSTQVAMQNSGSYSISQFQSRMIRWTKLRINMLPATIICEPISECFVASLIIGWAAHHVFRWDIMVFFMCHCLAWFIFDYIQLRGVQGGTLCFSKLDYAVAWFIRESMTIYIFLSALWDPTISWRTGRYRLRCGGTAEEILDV

[4] = biological target: T3, ceramide-specific glucosyltransferase (Rattus norvegicus, UniProt Q9R0E0); experiment: Ceramide-specific glucosyltransferase assay, rat testicular microsomes; format: biochemical, Long Evans (LE) rat
T3 sequence (Q9R0E0 1-394): T2 sequence (O88693 1-394) with D96E, K164R, R249K, T377A

[5] = test system: α-glucosidase (Saccharomyces cerevisiae); experiment: Glycosidase inhibition assay, α-glucosidase; format: biochemical; conditions: substrate at Km; for α-Glc % Ra (% remaining activity at 100 µM): 100 µM compound
[6] = test system: β-glucosidase (almond); experiment: Glycosidase inhibition assay, β-glucosidase; format: biochemical; conditions: substrate at Km; for β-Glc % Ra (% remaining activity at 100 µM): 100 µM compound; for IC50: read-out: β-Glc IC50
How it was run: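 Enzyme is added last; incubation is 4–5 min at room temperature, then 0.2 M sodium borate (pH 9.8) quenches. Absorbance at 405 nm gives % remaining activity at 100 µM compound. IC50 comes from non-linear fitting of relative activity versus concentration to a Hill-slope equation.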

[7] = biological target: α-galactosidase (green coffee beans) (Coffea arabica, UniProt Q42656); experiment: biochemical; conditions: for α-Gal % Ra (% remaining activity at 100 µM): 100 µM compound, substrate at Km; for remaining activity at 100 µM: read-out: α-Gal % Ra (% remaining activity at 100 µM)
[8] = biological target: β-galactosidase (Escherichia coli) (Escherichia coli, UniProt P00722); experiment: biochemical; conditions: for β-Gal % Ra (% remaining activity at 100 µM): 100 µM compound; for remaining activity at 100 µM: read-out: β-Gal % Ra (% remaining activity at 100 µM)
[9] = biological target: T4, testicular β-glucosidase 2 (Rattus norvegicus, UniProt Q5M868); experiment: Testicular glucosidase assay; format: biochemical, Long Evans (LE) rat
T4 sequence (Q5M868 1-912): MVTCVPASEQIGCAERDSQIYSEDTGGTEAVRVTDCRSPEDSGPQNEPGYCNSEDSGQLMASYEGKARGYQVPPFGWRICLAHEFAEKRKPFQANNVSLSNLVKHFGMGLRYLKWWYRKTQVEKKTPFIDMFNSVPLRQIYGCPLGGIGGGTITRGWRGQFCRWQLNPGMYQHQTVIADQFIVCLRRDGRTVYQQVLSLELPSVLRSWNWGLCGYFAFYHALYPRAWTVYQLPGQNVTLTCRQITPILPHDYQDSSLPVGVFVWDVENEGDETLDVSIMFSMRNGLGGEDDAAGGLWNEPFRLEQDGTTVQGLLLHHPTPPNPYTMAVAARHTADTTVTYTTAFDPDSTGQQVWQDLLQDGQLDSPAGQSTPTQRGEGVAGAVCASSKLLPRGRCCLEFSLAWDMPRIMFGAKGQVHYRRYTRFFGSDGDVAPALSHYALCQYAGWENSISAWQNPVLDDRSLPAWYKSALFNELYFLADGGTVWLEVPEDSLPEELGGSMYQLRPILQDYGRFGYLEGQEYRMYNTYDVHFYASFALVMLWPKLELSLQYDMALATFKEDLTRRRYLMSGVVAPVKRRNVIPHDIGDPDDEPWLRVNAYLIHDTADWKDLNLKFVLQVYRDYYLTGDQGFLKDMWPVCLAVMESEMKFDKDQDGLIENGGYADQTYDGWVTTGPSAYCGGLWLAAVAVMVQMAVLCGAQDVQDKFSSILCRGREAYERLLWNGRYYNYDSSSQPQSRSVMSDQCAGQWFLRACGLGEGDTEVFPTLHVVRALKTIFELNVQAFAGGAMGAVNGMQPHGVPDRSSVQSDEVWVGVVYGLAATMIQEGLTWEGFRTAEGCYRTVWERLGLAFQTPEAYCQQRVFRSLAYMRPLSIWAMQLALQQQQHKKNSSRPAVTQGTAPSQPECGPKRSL

[10] = read-out: ceramide-specific glucosyltransferase IC50 (C57BL/6, mouse), mouse testicular microsomes, n.i. = no inhibition at 1000 µM concentration
[11] = read-out: ceramide-specific glucosyltransferase IC50 (LE rat), rat testicular microsomes, n.i. = no inhibition at 1000 µM concentration
[12] = mouse testicular microsomes, n.i. = no inhibition at 1000 µM concentration
[13] = rat testicular microsomes, n.i. = no inhibition at 1000 µM concentration

Sequence of β-galactosidase (Escherichia coli) (P00722 2-1024): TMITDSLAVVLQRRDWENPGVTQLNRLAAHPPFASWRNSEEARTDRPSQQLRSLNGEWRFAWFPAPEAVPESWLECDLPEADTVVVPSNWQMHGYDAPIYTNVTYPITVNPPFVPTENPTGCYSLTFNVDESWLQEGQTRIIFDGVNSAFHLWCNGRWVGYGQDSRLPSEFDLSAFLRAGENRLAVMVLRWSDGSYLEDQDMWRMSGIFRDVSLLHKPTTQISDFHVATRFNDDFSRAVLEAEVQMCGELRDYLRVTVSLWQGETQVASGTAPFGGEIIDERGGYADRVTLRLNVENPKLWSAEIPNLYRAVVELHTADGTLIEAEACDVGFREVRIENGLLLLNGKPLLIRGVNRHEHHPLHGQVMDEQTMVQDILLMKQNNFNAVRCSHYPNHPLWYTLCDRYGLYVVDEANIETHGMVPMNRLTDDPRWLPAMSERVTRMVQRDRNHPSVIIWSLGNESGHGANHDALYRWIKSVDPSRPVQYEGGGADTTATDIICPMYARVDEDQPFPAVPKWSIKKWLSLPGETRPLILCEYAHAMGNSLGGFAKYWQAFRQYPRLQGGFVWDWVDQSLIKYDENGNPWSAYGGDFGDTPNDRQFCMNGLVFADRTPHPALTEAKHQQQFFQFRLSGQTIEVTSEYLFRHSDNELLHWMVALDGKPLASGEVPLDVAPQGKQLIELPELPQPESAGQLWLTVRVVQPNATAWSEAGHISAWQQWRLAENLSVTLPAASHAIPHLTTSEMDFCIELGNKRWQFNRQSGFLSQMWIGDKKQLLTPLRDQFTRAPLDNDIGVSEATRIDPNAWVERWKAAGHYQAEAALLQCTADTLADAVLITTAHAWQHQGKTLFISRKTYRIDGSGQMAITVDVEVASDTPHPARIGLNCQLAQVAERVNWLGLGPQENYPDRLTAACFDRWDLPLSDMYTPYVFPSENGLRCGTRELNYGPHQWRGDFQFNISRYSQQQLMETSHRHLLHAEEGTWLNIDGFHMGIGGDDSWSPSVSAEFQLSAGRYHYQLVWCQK
Sequence of α-galactosidase (green coffee beans) (Q42656 16-378): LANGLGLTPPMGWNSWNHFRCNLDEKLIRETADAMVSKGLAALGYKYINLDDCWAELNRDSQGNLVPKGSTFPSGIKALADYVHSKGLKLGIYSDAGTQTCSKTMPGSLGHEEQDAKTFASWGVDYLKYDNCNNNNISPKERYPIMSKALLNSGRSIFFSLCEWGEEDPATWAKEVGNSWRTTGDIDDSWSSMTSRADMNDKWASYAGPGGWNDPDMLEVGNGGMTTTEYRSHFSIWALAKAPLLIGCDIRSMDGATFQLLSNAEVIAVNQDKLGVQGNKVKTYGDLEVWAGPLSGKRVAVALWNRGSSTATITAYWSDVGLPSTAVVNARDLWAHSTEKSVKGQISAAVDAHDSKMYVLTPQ

| Structure (SMILES) | α-Man % Ra (% remaining activity at 100 µM) [1] | β-Man % Ra (% remaining activity at 100 µM) [2] | α-Glc % Ra (% remaining activity at 100 µM) [5] | β-Glc % Ra (% remaining activity at 100 µM) [6] | α-Gal % Ra (% remaining activity at 100 µM) [7] | β-Gal % Ra (% remaining activity at 100 µM) ([8]; substrate at Km) | remaining activity at 100 µM [7] | remaining activity at 100 µM [8] | remaining activity at 100 µM [1] | other results |
| --- | --- | --- | --- | --- | --- | --- | --- | --- | --- | --- |
| OC[C@H]1NC[C@@H](O)[C@@H](O)[C@@H]1O [DMJ, 1-deoxymannojirimycin, reference compound] | 75% | 77% |  |  |  |  |  |  |  |  |
| CCCCN1[C@H](CO)[C@@H](O)[C@@H]1CO [Compound 24, ((2R,3s,4S)-1-Butyl-3-hydroxyazetidine-2,4-diyl)dimethanol] | 99% | 113% | 65% | 101% | 106% | 109% |  |  |  | IC50 [3, 10]: > 300 µM; IC50 [4, 11]: > 300 µM |
| CCCCCCCCCN1[C@H](CO)C(O)[C@H]1CO [Compound 23, ((2R,4R)-3-Hydroxy-1-nonylazetidine-2,4-diyl)dimethanol] |  | 115% | 100% | 95% |  |  | 99% | 88% | 100% | IC50 [3]: > 300 µM; IC50 [4]: > 300 µM; IC50 [9]: > 300 µM |
| CCCCN1C/C=C\[C@@H](O)[C@H](O)[C@@H](O)C1 [Compound 3, (3S,4S,5R,Z)-1-Butyl-1,2,3,4,5,8-hexahydroazocine-3,4,5-triol] |  | 99% | 81% | 52% |  |  | 100% | 94% | 100% | ceramide-specific glucosyltransferase IC50 (C57BL/6, mouse) [3, 12]: n.i.; ceramide-specific glucosyltransferase IC50 (LE rat) [4, 13]: n.i.; IC50 [6]: 105 µM |
| O[C@H]1[C@H](O)[C@@H](O)CN2CC[C@H](O)[C@H]12 [Castano., castanospermine, reference compound] |  |  |  | 13.5% |  |  |  |  |  |  |
| CCCCCCCCCN1CCC[C@@H](O)[C@H](O)[C@@H](O)C1 [Compound 2, (3S,4S,5R)-1-Nonylazocane-3,4,5-triol] |  | 93% | 84% | 43% |  |  | 100% | 92% | 100% | ceramide-specific glucosyltransferase IC50 (C57BL/6, mouse) [3, 12]: n.i.; ceramide-specific glucosyltransferase IC50 (LE rat) [4, 13]: n.i.; IC50 [9]: 803 µM; IC50 [6]: 92 µM |
| CCCCCCCCCN1[C@H](CO)[C@@H](O)[C@@H]1CO [Compound 25, ((2R,3s,4S)-3-Hydroxy-1-nonylazetidine-2,4-diyl)dimethanol] | 92% | 76% |  | 26% | 66% | 107% |  |  |  | IC50 [3, 10]: 44 µM; IC50 [4, 11]: 91 µM; IC50 ([5]; read-out: α-Glc IC50): 0.6 µM; IC50 [6]: 20 µM |
| OC[C@H]1NC[C@H](O)[C@@H](O)[C@H]1O [DGJ, 1-deoxygalactonojirimycin, reference compound] |  |  |  |  | 0.05% | 23% |  |  |  | IC50 ([8]; read-out: β-Gal IC50, substrate at Km): 40 µM |
| CCCCCCCCCN1[C@@H](CO)C(O)[C@@H]1CO [Compound 27, ((2S,4S)-3-Hydroxy-1-nonyl-azetidine-2,4-diyl)dimethanol] |  | 106% | 100% | 95% |  |  | 57% | 99% | 99% | IC50 [3]: > 300 µM; IC50 [4]: > 300 µM; IC50 [9]: 70 µM |
| CCCCN1C[C@H](O)[C@@H](O)[C@@H](O)[C@H]1CO [NB-DGJ, N-butyldeoxygalactonojirimycin, reference compound] |  |  |  |  |  |  |  | 9.6% |  | IC50 [8]: 6 µM |
| CCCCCCCCCN1C[C@@H](O)[C@@H](O)[C@@H](O)[C@H](O)[C@@H](O)C1 [Compound 6, (3S,4R,5S,6R,7R)-1-Nonylazocane-3,4,5,6,7-pentaol] | 100% | 99% | 84% | 85% | 100% | 92% |  |  |  | ceramide-specific glucosyltransferase IC50 (C57BL/6, mouse) [3, 12]: n.i.; IC50 [4, 11]: 127 µM |
| OC[C@H]1NC[C@H](O)[C@@H](O)[C@@H]1O [DNJ, 1-deoxynojirimycin, reference compound] |  |  | 34% |  |  |  |  |  |  |  |
